Laboratory results: ChEMBL document CHEMBL1146554, “Antioxidative meroterpenoids from the brown alga Cystoseira crinita” (J Nat Prod, 2003)
≈ marks a conversion by molar mass, not a printed value. Calls of active or inactive are those of the source. The calls are words filed in the database; no cut-off is given here.

What was measured:
[1] = tested on: [Chlorella] fusca; test: Antimicrobial activity against 'Chlorella' fusca at 50 ug/disk by agar diffusion assay; format: functional, organism-based; conditions: Scenedesmus fuscus
Method in brief: (§1)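 Agar diffusion assay with discs loaded at 50 µg/disk, run against the bacteria, fungi and the green microalga Chlorella fusca.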

[2] = Antioxidant activity assessed as inhibition of FeSO4-induced lipid peroxidation at 82 uM by TBARS assay; format: functional
Method in brief: (§2)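 Linolenic acid methyl ester oxidized under FeSO4 catalysis in 50 mM phosphate buffer pH 7.2 at 50 °C. BHT in ethanol added to stop further oxidation. TBARS developed with trichloroacetic and thiobarbituric acid, 60 °C for 30 min. Read A532 minus A600 background. % inhibition calculated versus uninhibited control, with blank and sample-blank corrections.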

[3] = tested on: Radical scavenging activity; test: Antioxidant activity assessed as DPPH radical scavenging activity at 23 uM after 30 mins; format: functional
Method in brief: (§3)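 Samples in EtOH (100 µL) mixed with 25 µL of 1 mM DPPH in EtOH plus 75 µL EtOH, then shaken briefly. Kept 30 min at room temperature in the dark. Absorbance read at 517 nm. % scavenging calculated against control, with blank and sample-blank corrections.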

[4] = Antioxidant activity assessed as inhibition of FeSO4-induced lipid peroxidation at 16 uM by TBARS assay; format: functional; method in brief: as §2
[5] = tested on: Radical scavenging activity; test: Antioxidant activity assessed as DPPH radical scavenging activity at 58 uM after 30 mins; format: functional; method in brief: as §3
[6] = Antioxidant activity assessed as inhibition of FeSO4-induced lipid peroxidation at 33 uM by TBARS assay; format: functional; method in brief: as §2
[7] = tested on: MCF7; test: Cytotoxicity against human MCF7 cells; format: functional
Method in brief: (§4)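 Cytotoxicity tested on HM02 gastric adenocarcinoma, HepG2 hepatocellular carcinoma and MCF7 breast adenocarcinoma lines following NCI standards.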

[8] = tested on: Radical scavenging activity; test: Antioxidant activity assessed as DPPH radical scavenging activity at 230 uM after 30 mins; format: functional; method in brief: as §3
[9] = Superoxide radical scavenging activity assessed as trolox equivalents by photochemiluminescence assay
Method in brief: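 Photochemiluminescence with luminol acting as photosensitizer and detection reagent, generating superoxide. Mix of 2.29 mL reagent 1 (solvent/diluent), 200 µL buffer reagent, 25 µL photosensitizer and 10 µL sample in ethanol or Trolox standard in water. Antioxidant capacity taken from the integral under the curve and expressed as Trolox equivalents.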

[10] = Antioxidant activity assessed as inhibition of FeSO4-induced lipid peroxidation at 164 uM by TBARS assay; format: functional; method in brief: as §2
[11] = Cytotoxicity against human HM02 cells; format: functional; method in brief: as §4
[12] = ABTS radical scavenging activity assessed as trolox equivalents by TEAC assay; format: physicochemical
Method in brief: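 ABTS radical cation made by passing ABTS in PBS through manganese dioxide, then filtered (0.2 µm). Diluted in 5 mM PBS pH 7.4 to A734 0.700 and preincubated 2 h at room temperature. 1 mL radical mixed with 200 µL ethanolic sample, vortexed 30 s, centrifuged. A734 of lower phase read exactly 2 min after mixing. PBS and ethanol blanks included. Trolox standards used; value is mM Trolox equivalent to 1.0 mM compound.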

[13] = tested on: Radical scavenging activity; test: Antioxidant activity assessed as DPPH radical scavenging activity at 12 uM after 30 mins; format: functional; method in brief: as §3
[14] = tested on: HepG2; test: Cytotoxicity against human HepG2 cells at 10 ug/ml; format: functional; conditions: read-out: GI
[15] = tested on: Mycotypha microspora; test: Antimicrobial activity against Mycotypha microspora at 50 ug/disk by agar diffusion assay; format: functional, organism-based; method in brief: as §1
[16] = Antioxidant activity assessed as inhibition of FeSO4-induced lipid peroxidation at 8 uM by TBARS assay; format: functional; method in brief: as §2
[17] = tested on: Radical scavenging activity; test: Antioxidant activity assessed as DPPH radical scavenging activity at 6 uM after 30 mins; format: functional; method in brief: as §3
[18] = tested on: Priestia megaterium; test: Antimicrobial activity against Bacillus megaterium at 50 ug/disk by agar diffusion assay; format: functional, organism-based; method in brief: as §1
[19] = tested on: Escherichia coli; test: Antimicrobial activity against Escherichia coli at 50 ug/disk by agar diffusion assay; format: functional, organism-based; method in brief: as §1
[20] = tested on: Microbotryum violaceum; test: Antimicrobial activity against Microbotryum violaceum at 50 ug/disk by agar diffusion assay; format: functional, organism-based; method in brief: as §1
[21] = tested on: Radical scavenging activity; test: Antioxidant activity assessed as DPPH radical scavenging activity at 115 uM after 30 mins; format: functional; method in brief: as §3
[22] = tested on: Aspergillus pseudoglaucus; test: Antimicrobial activity against Eurotium repens at 50 ug/disk by agar diffusion assay; format: functional, organism-based; method in brief: as §1
[23] = tested on: HepG2; test: Cytotoxicity against human HepG2 cells; format: functional; method in brief: as §4
[24] = target: Human immunodeficiency virus type 1 reverse transcriptase (Human immunodeficiency virus 1) (UniProt Q72547); test: Inhibition of HIV1 reverse transcriptase at 66 ug/ml by ELISA
Method in brief: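 HIV-1 RT activity inhibition measured by ELISA with the test compound at 66 µg/mL.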

Row | SMILES | Activity [1] | inhibition [2] [%] | Activity [3] [%] | inhibition [4] [%] | Activity [5] [%] | inhibition [6] [%] | GI50 [7] [µg/mL] | LC50 [7] [µg/mL] | TGI [7] [µg/mL] | Activity [8] [%] | Activity [9] [mmol/L] | inhibition [10] [%] | GI50 [11] [µg/mL] | LC50 [11] [µg/mL] | TGI [11] [µg/mL] | Activity [12] [mmol/L] | Activity [13] [%] | inhibition of growth at 10 µg/mL [14] [%] | Activity [15] | inhibition [16] [%] | also measured
1 | C/C(=C/CC/C(C)=C/CC/C(C)=C/C(=O)C/C(C)=C/Cc1cc(O)cc(C)c1O)CO | inactive | 67.2 | 25.1 | 14.8 | 64.8 | 32.1 | 2.2 (≈ 5.16 µM) | > 10 | 5.1 (≈ 12 µM) | 96.4 | 0.59 | 73.7 | 2.3 (≈ 5.39 µM) | > 10 | 7.4 (≈ 17.3 µM) | 0.09 | 12.3 | 86 | inactive | 10.6 | Activity [17]: 8%; Activity [18]: inactive; Activity [19]: inactive; Activity [20]: inactive; Activity [21]: 96.1%; Activity [22]: inactive; GI50 [23]: 7.1 µg/mL (≈ 16.6 µM); LC50 [23]: > 10 µg/mL; TGI [23]: > 10 µg/mL; Activity [24]: inactive
2 | C/C(=C/CC/C(C)=C/CC/C(C)=C\C(=O)C/C(C)=C/Cc1cc(O)cc(C)c1O)CO | inactive | 69.8 | 31.2 | 18.3 | 80.1 | 31.5 | 1.8 (≈ 4.22 µM) | > 10 | 4 (≈ 9.38 µM) | 96.7 | 0.51 | 73.4 | 1.8 (≈ 4.22 µM) | > 10 | 6 (≈ 14.1 µM) | 0.09 | 15.2 | 87 | inactive | 12 | Activity [17]: 9.1%; Activity [18]: inactive; Activity [19]: inactive; Activity [20]: inactive; Activity [21]: 96%; Activity [22]: inactive; GI50 [23]: 6.8 µg/mL (≈ 15.9 µM); LC50 [23]: > 10 µg/mL; TGI [23]: > 10 µg/mL; Activity [24]: inactive
